Only some compounds are listed: those with a hit (about 3.1% of all), similar ones and a draw of the others.
rRNA inh HTS – reduced GFP signal of wild-type E. coli, primary screen, bacterial rRNA inhibitor project, GFP/RFP fluorescence, OD600, single point; E. coli WT GFP vs humanized-ribosome RFP mutants, 24 h; hits give low values; DMSO median 0, no signal -100; 350,000 tested, 1.6% active; AID 720706, 2013; GFP signal change (wild-type ribosome), % (concentration not given with the values);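 active = significant combined selectivity score with lowered wild-type GFP, culture density cut under 30%, mutant RFP and density less affected; inactive = any of these conditions unmet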
E-sel inducer – E-selectin induction in HUVECs, primary screen, imaging, HUVEC, immunofluorescence imaging, single point. P16581. normalized: neutral wells 0, TNF-alpha wells 100. activation, % at 7.58 µM. 260,000 tested, 0.37% active;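 active = mean E-selectin-positive cell signal at least 10% of the positive control, reached in at least 60% of replicates, without over 20% cell loss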
Target sequence (P16581 whole entry, looked up): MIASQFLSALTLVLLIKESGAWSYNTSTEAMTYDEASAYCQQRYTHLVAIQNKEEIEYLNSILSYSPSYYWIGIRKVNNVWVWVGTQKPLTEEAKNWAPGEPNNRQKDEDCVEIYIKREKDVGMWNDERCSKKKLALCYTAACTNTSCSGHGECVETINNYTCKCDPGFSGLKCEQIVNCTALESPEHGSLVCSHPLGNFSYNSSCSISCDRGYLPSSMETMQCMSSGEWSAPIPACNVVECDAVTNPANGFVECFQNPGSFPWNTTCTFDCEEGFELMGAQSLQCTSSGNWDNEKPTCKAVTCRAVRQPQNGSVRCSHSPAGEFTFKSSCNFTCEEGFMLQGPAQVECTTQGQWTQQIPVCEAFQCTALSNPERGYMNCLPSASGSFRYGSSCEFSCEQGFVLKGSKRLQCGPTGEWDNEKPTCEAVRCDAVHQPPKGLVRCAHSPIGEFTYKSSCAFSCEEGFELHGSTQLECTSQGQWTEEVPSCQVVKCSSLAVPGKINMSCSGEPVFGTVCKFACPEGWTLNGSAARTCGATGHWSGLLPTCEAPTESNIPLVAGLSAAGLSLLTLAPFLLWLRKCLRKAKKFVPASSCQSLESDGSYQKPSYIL
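System: HUVEC, human umbilical vein endothelial cells; quantity: 3,000 cells/well; buffer or medium: EGM-2 medium, gelatin-coated wells; dosing: single-point compound dose; detection: immunofluorescence imaging; evaluation: % PE-positive cells; benchmarks: TNF-alpha, DMSO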
miR122 inh – miR-122 Renilla sensor signal increase in Huh7, primary screen, miR-122 inhibitor project, cell-based, single point, plate reader; Huh7 miR-122 Renilla luciferase sensor, 48 h; neutral wells = 0, positive control = 100; activation (reporter increase), % at 12.5 µM; 340,000 tested, 0.3% active; AID 602342, 2012;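 active = mean replicate activation score at least 90 and every replicate individually at or above 90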;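 note: higher luciferase means less miR-122 activity so hits act as miR-122 inhibitors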
DENV2 CPE – inhibitors of DENV2 cytopathic effect, primary screen, cell-based, plate reader, single concentration. CPE inhibition, % at 9.99 µM. DENV2-infected cells, cytopathic effect rescue. AID 651640, 2012. 350,000 tested, 1.7% active; in the data active = CPE inhibition above about 20%, passing the limit was not always enough; tested in BHK-21 cells
Cneo AK release – Cryptococcus neoformans cell lysis inducers, primary screen, AK release luminescence, single concentration; C. neoformans lysis, adenylate kinase release luminescence, 4 h; normalised: neutral wells 0, clomiphene wells 100; lysis activity, % at 15 µM; 360,000 tested, 0.2% active;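 active = mean lysis activity across replicates of at least 80%, whatever share of replicates individually reach that level; inactive = mean lysis activity below 80%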
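Test system: log-phase Cryptococcus neoformans yeast cells. Input: 5 × 10^6 yeast cells/mL. Medium: fresh YPD growth medium. Doses: single dose. Incubation: static 4 h at 37 °C with compound, 1 h detection. Measured by: luminescent adenylate kinase detection reagent. Read-out: signal increase indicating cell lysis. Benchmarks: Clomiphene.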
Each line names hits and unclear results; the compound was inactive in the other large screens; ! = not active in a repeat.

CN(C)C(=O)c1cccc(-c2ccc([C@@H]3[C@@H](CO)N4C(=O)CN(C(=O)CC5CC5)C[C@@H]34)cc2)c1	none (no result: miR122 inh, Cneo AK release)
CC(=O)N1c2ccc(S(=O)(=O)N(C)c3cc(C)ccc3C)cc2CC1C (stereo not drawn)	rRNA inh HTS -29
Cc1ccc2c(c1)CO[C@]21O[C@H](CCO)C[C@H](O)[C@H]1O	DENV2 CPE 44
CCNC(=O)C[C@H]1CC[C@@H]2[C@@H](COc3ccc(NC(=O)Nc4ccc(Cl)cc4)cc3C(=O)N2C)O1	none
CSc1ccccc1OCc1cc(C(=O)N[C@H]2CCCCNC2=O)no1	rRNA inh HTS -18.9 (no result: E-sel inducer, miR122 inh)
CCCCN(C(=O)c1ccc(COc2ccccc2)o1)c1c(N)n(CC(C)C)c(=O)[nH]c1=O	DENV2 CPE inconclusive
COc1ccc(Cl)cc1-n1c(=S)sc2c(=O)[nH]c(SCC(=O)C(C)(C)C)nc21	rRNA inh HTS -23.5
COc1ccc2c3c(n(C)c2c1)[C@@H](CO)N(C(=O)C1CCCCC1)CC31CCN(C(=O)c2ccncc2)CC1	DENV2 CPE 42 (no result: miR122 inh, Cneo AK release)
CC(C)C[C@H](NC(=O)c1nc[nH]c1C(=O)N1CCC(C)CC1)C(=O)OC(C)(C)C	DENV2 CPE 82.0
O=C(NCCCN1CCOCC1)c1sc2cc(Cl)ccc2c1Cl	none (no result: E-sel inducer, miR122 inh, Cneo AK release)
COCC(=O)N1CC2(C1)[C@H](c1ccccc1)[C@H](CO)N2C(=O)c1ccccc1	none (no result: miR122 inh, Cneo AK release)
Cc1noc(C)c1NC(=O)Nc1ccc2c(c1)C(=O)N([C@@H](C)CO)C[C@@H](C)[C@H](CN(C)CC1CC1)OCCCC[C@H](C)O2	none
COc1ccc(S(=O)(=O)N(C)C[C@H]2Oc3c(NC(=O)CCCCCC(=O)Nc4ccccc4N)cccc3C(=O)N([C@@H](C)CO)C[C@@H]2C)cc1	DENV2 CPE 32.1 (no result: miR122 inh, Cneo AK release)
Cc1ccc(S(=O)(=O)NCC[C@@H]2CC[C@H](NC(=O)Nc3ccccc3F)[C@H](CO)O2)cc1	none (no result: miR122 inh)
COC(=O)[C@@H]1[C@@H](CO)[C@@H]2Cn3c(ccc(-c4ccccc4OC)c3=O)[C@@H]2N1C(=O)c1cccnc1	none
COc1ccc(CN(C)C[C@@H]2Oc3ccc(NC(=O)C4CC4)cc3CC(=O)N([C@H](C)CO)C[C@H]2C)cc1	none
C[C@@H]1CN([C@@H](C)CO)S(=O)(=O)c2ccc(C#CC3CC3)cc2O[C@H]1CN(C)C(=O)C1CCCCC1	none (no result: DENV2 CPE, Cneo AK release)
N#Cc1c(-c2ccccc2)nc(SCC(=O)Nc2ccccc2)[nH]c1=O	none (no result: rRNA inh HTS, DENV2 CPE)
CCCC(=O)Nc1ccc2c(c1)OC[C@H](C)N(CCc1ccccc1)C[C@@H](C)[C@@H](OC)CN(C)C2=O	none (no result: DENV2 CPE, Cneo AK release)
C[C@@H]1CN([C@@H](C)CO)C(=O)c2cc(NC(=O)Cn3cnnn3)ccc2O[C@@H]1CN(C)Cc1ccc(Cl)c(Cl)c1	DENV2 CPE 51.7 (no result: E-sel inducer)
Cc1ccc(C(=O)N[C@@H](C)CN2C3=NC[C@H](C(C)C)N3C[C@H]2Cc2ccc(O)cc2)cc1Br	DENV2 CPE 106.2
C[C@H]1CN([C@@H](C)CO)C(=O)c2cc(NS(=O)(=O)c3ccc(F)cc3)ccc2O[C@@H]1CN(C)C(=O)Nc1ccc2c(c1)OCO2	none
COc1ccc(C(CNc2ncnc3sc(C)c(C)c23)N(C)C)cc1 (stereo not drawn)	none (no result: miR122 inh)
CCCNC(=O)[C@@H]1[C@@H](CO)[C@@H]2Cn3c(ccc(-c4ccccc4OC)c3=O)[C@@H]2N1S(C)(=O)=O	none (no result: miR122 inh, Cneo AK release)
Cc1noc(C)c1NC(=O)N(C)C[C@@H]1Oc2ccc(NS(=O)(=O)c3cccs3)cc2C(=O)N([C@H](C)CO)C[C@H]1C	none
Cc1ccsc1-c1n[nH]c(=S)n1C1CCCCC1	rRNA inh HTS -41 (no result: miR122 inh, Cneo AK release)
COc1ccc2c3c(n(C)c2c1)[C@@H](CO)N(C(=O)c1cccc(F)c1)CC31CCN(C(=O)c2cccc(F)c2)CC1	none (no result: miR122 inh, Cneo AK release)
CC(NS(=O)(=O)OCC(Cl)(Cl)Cl)c1ccc(Br)cc1 (stereo not drawn)	rRNA inh HTS -23 (no result: miR122 inh, DENV2 CPE)
C[C@@H]1CCCCO[C@H](CN(C)Cc2ccc(C(F)(F)F)cc2)[C@H](C)CN([C@@H](C)CO)C(=O)c2cc(NC(=O)c3ccccc3)ccc2O1	DENV2 CPE 140
COc1ccc(S(=O)(=O)Nc2ccc3c(c2)C(=O)N([C@H](C)CO)C[C@@H](C)[C@@H](CN(C)Cc2ccc(C(=O)O)cc2)OCCCC[C@@H](C)O3)cc1	none
COc1ccc(S(=O)(=O)NCCc2c(C)nn(C)c2Oc2ccccc2)cc1	miR122 inh 238 (no result: rRNA inh HTS, DENV2 CPE)
CO[C@H]1CN(C)C(=O)c2ccc(NC(=O)NC(C)C)cc2OC[C@H](C)N(C(=O)CC2CC2)C[C@H]1C	none (no result: miR122 inh, DENV2 CPE)
O=C(C[n+]1cc(-c2ccc(Cl)cc2)n2c1CCC2)Nc1nc(-c2ccccc2)cs1	rRNA inh HTS -44 (no result: E-sel inducer, miR122 inh, Cneo AK release)
COc1ccccc1NC(=O)CN1CCOCC1	DENV2 CPE 75
C[C@H](CO)N1C[C@H](C)[C@@H](CN(C)Cc2ccccc2)Oc2c(NC(=O)Cc3cn(C)c4ccccc34)cccc2C1=O	none (no result: E-sel inducer, miR122 inh, DENV2 CPE, Cneo AK release)
O=C(C1CCCCC1)N1CC2(C1)[C@H](c1ccccc1)[C@@H](CO)N2C(=O)NC1CCCC1	none (no result: miR122 inh, Cneo AK release)
COCC(=O)Nc1ccc2c(c1)[C@H]1C[C@H](CC(=O)N(C)C)O[C@@H](CO)[C@H]1O2	none
COc1ccc(CNC(=O)COC(=O)CN2C(=O)NC3(CCCC3)C2=O)cc1	DENV2 CPE 29 (no result: rRNA inh HTS)
COc1cccc(OC)c1C(=O)NC(=S)Nc1ccc2oc(-c3ccncc3)nc2c1	rRNA inh HTS -14
COc1ccc(C)cc1NC(=O)C(c1ccccc1)N1CCN(CC(=O)N2CCCC2)CC1 (stereo not drawn)	none
CC1CCC(C(C)C)C(OC(=O)Cn2c(-c3ccccc3)[n+](C)c3ccccc32)C1 (stereo not drawn)	rRNA inh HTS -51!
O=C(C[C@@H]1CC[C@H]2[C@@H](COC[C@H](O)CN2Cc2nccs2)O1)NCc1ccc(Oc2ccccc2)cc1	none
CCN(C(=O)Nc1cccc(Cl)c1)c1ccccc1	none (no result: E-sel inducer)
CCCN1CCC(=O)N([C@H](CSc2ccccc2)Cc2ccccc2)CC1	DENV2 CPE 49
CC(=O)N1c2ccc(S(=O)(=O)NCCC(=O)N3CCCC(C)C3)cc2CC1C (stereo not drawn)	DENV2 CPE 35 (no result: E-sel inducer, miR122 inh)
CCCC#Cc1ccc([C@H]2[C@@H](CO)N3CCCCN(Cc4cccnc4)C[C@@H]23)cc1	DENV2 CPE 33.5
COc1ccc(CCNC(=O)c2ccc(CSc3ccccc3)o2)cc1	rRNA inh HTS -37 (no result: E-sel inducer, miR122 inh, DENV2 CPE, Cneo AK release)
CCOc1c2ccc(C(=O)NCCc3ccc(C)cc3)cc2nn1CC	rRNA inh HTS -23.8 (no result: DENV2 CPE)
CC(C)(C)c1cc(CCC(=O)NCc2cccnc2)cc(C(C)(C)C)c1O	none
O=C1NC(=O)/C(=C/c2cc3c(cc2Br)OCO3)S1	DENV2 CPE 22

Compound activity as filed in PubChem BioAssay.
